From PubChem BioAssay
Only some compounds are listed: those with a hit (about 2.3% of all), similar ones and a draw of the others.
TRPC6 inhibitor: blocks the mouse TRPC6 cation channel; HEK293-TRPC6, membrane potential dye, ACh-evoked depolarization; active compounds read low; Q61143; 1.1% of 310,000 active; B-score at 10 µM;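 active means B-score under library mean minus 3 SD, initial fluorescence not abnormally high, positive integrated signal ratio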;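 further: B-score derived from integrated fluorescence ratio over the kinetic read; more negative B-score means stronger inhibition of depolarization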
TRPC4 act: TRPC4 (mouse) channel activation | Q9QUQ5 | HEK293 TRPC4beta/mu-opioid, Fluo4 calcium fluorescence; active compounds read high | B-score at 10 µM | 0.49% of 310,000 active | AID 2237;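 active means B-score above 5 SD of library B-scores, and initial fluorescence ratio not above library mean plus 5 SD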;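 further: positive B-score marks a calcium rise read as TRPC4 activation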
Target sequence (Q9QUQ5 whole entry, looked up): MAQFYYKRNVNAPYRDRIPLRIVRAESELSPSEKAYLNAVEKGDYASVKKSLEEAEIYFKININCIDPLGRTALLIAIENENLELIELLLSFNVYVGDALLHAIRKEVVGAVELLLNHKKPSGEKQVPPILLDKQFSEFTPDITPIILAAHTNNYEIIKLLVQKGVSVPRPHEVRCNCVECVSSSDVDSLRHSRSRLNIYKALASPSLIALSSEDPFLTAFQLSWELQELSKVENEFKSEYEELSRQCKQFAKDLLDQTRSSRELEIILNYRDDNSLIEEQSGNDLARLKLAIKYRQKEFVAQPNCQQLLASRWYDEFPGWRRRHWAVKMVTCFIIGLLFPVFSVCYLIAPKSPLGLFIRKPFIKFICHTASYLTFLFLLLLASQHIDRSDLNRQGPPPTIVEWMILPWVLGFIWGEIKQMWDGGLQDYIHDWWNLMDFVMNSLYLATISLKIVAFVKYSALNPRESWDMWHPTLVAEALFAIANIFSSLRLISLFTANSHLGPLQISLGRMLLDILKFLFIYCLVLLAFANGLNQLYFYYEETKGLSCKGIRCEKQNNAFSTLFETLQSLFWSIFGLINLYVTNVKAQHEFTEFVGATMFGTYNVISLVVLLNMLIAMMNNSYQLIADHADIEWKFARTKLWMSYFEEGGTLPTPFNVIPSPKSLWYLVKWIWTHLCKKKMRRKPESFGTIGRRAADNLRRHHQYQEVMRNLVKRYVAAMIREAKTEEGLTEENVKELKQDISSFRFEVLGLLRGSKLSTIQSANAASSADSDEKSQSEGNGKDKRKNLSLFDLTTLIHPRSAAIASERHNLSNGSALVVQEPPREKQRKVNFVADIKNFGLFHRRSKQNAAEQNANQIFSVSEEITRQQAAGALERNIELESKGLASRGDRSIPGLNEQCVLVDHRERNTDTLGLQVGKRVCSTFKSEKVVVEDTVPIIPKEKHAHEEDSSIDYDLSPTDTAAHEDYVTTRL
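Assay system: HEK293 cells stably co-expressing mouse TRPC4beta and mu-opioid receptor / Timing: Fluo4 dye loading 45 min at room temperature, 110 s recording / Signal: Fluo4 calcium-sensitive dye fluorescence, kinetic, 1 Hz baseline / Read-out: integrated baseline-normalised fluorescence ratio, converted to per-well B score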
TRPC6 activator: mouse TRPC6 channel activation; Q61143; HEK293-TRPC6 membrane potential dye fluorescence; active compounds read high; B-score at 10 µM; 0.13% of 310,000 active; AID 2550;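 active means B-score of the integrated fluorescence ratio above library mean plus 3 SD, and starting fluorescence ratio within library mean plus 5 SD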;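 further: higher score means more depolarization so channel activation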
TRPC4 PAM: allosteric potentiators of mouse TRPC4 channel; B-score at 10 µM; Q9QUQ5; 0.42% of 310,000 active; HEK293 TRPC4beta/mu-opioid, DAMGO EC20, Fluo-4 Ca2+ flux; active compounds read high;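 active means B-score of calcium response area above 5 SD of library B-scores, with initial fluorescence ratio within 5 SD of library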
TRPC4 inh: inhibitors of mouse TRPC4 channel; Q9QUQ5; HEK293 TRPC4beta/mu-opioid, DAMGO-evoked Fluo4 calcium flux; active compounds read low; B-score at 10 µM; 0.39% of 300,000 active; AID 2247;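 active means B-score over 3 SD under the library average, no early fluorescence shift, positive overall ratio signal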
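System: stable TRPC4beta/mu-opioid receptor HEK293 cells; Dosing: single-point compound dosing; Measured by: Fluo4 Ca2+ flux fluorescence; Read-out basis: per-well B score of integrated baseline-normalized Fluo4 ratio.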
TRPC4 spec 2: second check of whether TRPC6 inhibitors also affect mouse TRPC4; shares compounds with TRPC6 inhibitor; HEK293 TRPC4/MOR, membrane potential dye fluorescence; channel activated by saturating DAMGO dose; inhibition, % at 10 µM; 42% of 920 active; AID 2776;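 active means compounds whose fluorescence signal differed from control wells by over 3 SD, either direction, in both duplicate plates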
TRPC4 spec: mouse TRPC4 off-target activity of TRPC6 inhibitors; shares compounds with TRPC6 inhibitor; HEK293 TRPC4/mu-opioid, membrane potential fluorescence; activity change, negative = inhibition, % at 10 µM; 61% of 920 active;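 active means rise or fall in signal beyond 3 SD of buffer-only wells in both replicate plates, either sign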;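 further: integrated kinetic ratio of fluorescence range over baseline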
HEK293 MPD ctr 2-1: second counter-screen for TRPC6 inhibitors: parental HEK293 cells; parental HEK293 membrane potential dye fluorescence; maximal acetylcholine challenge after compound addition; shares compounds with TRPC6 inhibitor; AID 2779; 31% of 920 active; signal change vs control, % at 10 µM;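 active means membrane potential signal moving either way by over 3 SD of the maximum-effect control, in both duplicate plates, meaning non-specific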
HEK293 MPD ctr-1: counter-screen for TRPC6 inhibitors: effect in parental HEK293 cells | shares compounds with TRPC6 inhibitor | parental HEK293 membrane potential dye fluorescence | membrane potential signal change, % at 10 µM | 60% of 920 active | AID 2780;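 active means membrane potential signal shifting up or down by more than 3 SD of buffer-only wells, on both duplicate plates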
HEK293 MPD ctr-2: parental HEK293 nonspecific activity of TRPC6 modulators | membrane potential signal change, % at 10 µM | AID 488924 | 51% of 2,400 active | shares compounds with TRPC6 inhibitor | membrane potential dye fluorescence;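 active means membrane potential signal moves up or down beyond 5 SD from buffer-only wells, on both duplicate plates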
HEK293 MPD ctr 2-2: parental HEK293 nonspecific activity of TRPC6 modulators, second screen | shares compounds with TRPC6 inhibitor | membrane potential dye fluorescence; after compound, maximal acetylcholine stimulation | inhibition, % at 10 µM | 14% of 2,400 active | AID 488926;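 active means membrane potential signal drops by more than 5 SD from the mean control signal, in both duplicate plates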
TRPC4/MOR mod: tests whether TRPC6 modulators also affect mouse TRPC4; shares compounds with TRPC6 inhibitor; HEK293 TRPC4/mu-opioid, membrane potential fluorescence; AID 488927; percent change from control (negative = decrease, positive = increase), % at 10 µM; 69% of 2,400 active;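 active means membrane potential signal moved up or down beyond 5 SD of buffer control wells, in both duplicate plates, actives on both sides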
TRPC4/MOR inh 2: mouse TRPC4 off-target activity of TRPC6 modulators, second screen | shares compounds with TRPC6 inhibitor | HEK293 TRPC4/mu-opioid, membrane potential dye fluorescence; stimulated with maximal-effect DAMGO | inhibition, % at 10 µM | 55% of 2,400 active;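 active means drop in membrane potential signal beyond 5 SD of the control wells in both duplicate plates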;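 further: TRPC4 counter screen for TRPC6 hits run under conditions tuned for TRPC6 not TRPC4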
TRPC6 inh conf: confirmation of mouse TRPC6 inhibitors. shares compounds with TRPC6 inhibitor. HEK293-TRPC6, membrane potential dye, ACh-evoked depolarization. inhibition, % at 10 µM. 43% of 3,300 active. AID 488960;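 active means fluorescence ratio falls more than 5 SD below the full-stimulation control mean, in both duplicate runs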;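 further: integrated fluorescence ratio of peak minus minimum over baseline after agonist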
TRPC6 act conf: mouse TRPC6 activator confirmation; shares compounds with TRPC6 inhibitor; HEK293-TRPC6 membrane potential dye fluorescence, FDSS; activation, % at 10 µM; 11% of 2,800 active; AID 488961;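 active means ratio signal rise beyond 5 SD above unstimulated control wells' mean, seen in both duplicate runs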
A number is an active result.

Screening O=C(CSCc1ccccc1Br)NNC(=S)NCc1ccco1 returned TRPC6 inhibitor inactive, TRPC4 act inactive, TRPC6 activator inactive, TRPC4 PAM inactive and TRPC4 inh inactive.
Screening CCC(=O)N/C(=N/c1nc(C)cc(C)n1)Nc1cccc(OC)c1 returned TRPC6 inhibitor -5.8, TRPC4 act inactive, TRPC6 activator inactive, TRPC4 PAM inactive, TRPC4 inh inactive, HEK293 MPD ctr-2 inactive, HEK293 MPD ctr 2-2 inactive, TRPC4/MOR mod inactive, TRPC4/MOR inh 2 inactive, TRPC6 inh conf inactive and TRPC6 act conf inactive.
O=C(c1nc2ccc(Cl)cn2c1CNCCc1cnccn1)N1CCCCCCC1 was read as TRPC6 inhibitor inactive, TRPC4 act inactive, TRPC6 activator inactive, TRPC4 PAM inactive and TRPC4 inh inactive.
O=c1c2c3c(sc2nc(N2CCNCC2)n1-c1cccc(Cl)c1)CCCCC3 was read as TRPC6 inhibitor -7.18, TRPC4 act inactive, TRPC6 activator inactive, TRPC4 PAM inactive, TRPC4 inh inactive, TRPC4 spec 2 60.5%, TRPC4 spec inactive, HEK293 MPD ctr 2-1 inactive, HEK293 MPD ctr-1 inactive, TRPC6 inh conf 59.6% and TRPC6 act conf inactive.
For N#Cc1c(NCCN)nc(-c2ccccc2)c2c1CCCC2 the results were TRPC6 inhibitor -6.2, TRPC4 act inactive, TRPC6 activator inactive, TRPC4 PAM inactive, TRPC4 inh inactive, HEK293 MPD ctr-2 inactive, HEK293 MPD ctr 2-2 inactive, TRPC4/MOR mod inactive, TRPC4/MOR inh 2 85%, TRPC6 inh conf 67% and TRPC6 act conf inactive.
Screening COc1ccccc1NC(=O)CSc1nnnn1-c1ccc(C(=O)O)cc1 returned TRPC6 inhibitor inactive, TRPC4 act inactive, TRPC6 activator inactive, TRPC4 PAM inactive and TRPC4 inh inactive.
Screening O=C(Nc1ccc(-n2cnnn2)cc1)c1cn2ccccc2n1 returned TRPC6 inhibitor -5.1, TRPC4 act inactive, TRPC6 activator inactive, TRPC4 PAM inactive, TRPC4 inh inactive, HEK293 MPD ctr-2 inactive, HEK293 MPD ctr 2-2 inactive, TRPC4/MOR mod inactive, TRPC4/MOR inh 2 inactive, TRPC6 inh conf inactive and TRPC6 act conf inactive.
Cc1ccc2cc(C=O)c(N3CCOCC3)nc2c1C was read as TRPC6 inhibitor inactive, TRPC4 act inactive, TRPC6 activator inactive, TRPC4 PAM inactive and TRPC4 inh inactive.
